Screening results as filed in PubChem BioAssay.
Only a selection was taken, and hits are over-represented in it overall.
L major viab = Leishmania major promastigote growth inhibition, primary screen. Leishmania major promastigotes, resazurin fluorescence viability. AID 1063, 2008. 9% of 200,000 active. inhibition, % at 10 µM; in the data active = inhibition above about 50%;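 note: promastigotes grown with compound for 44 hours at 28 °C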
T cruzi inh = inhibitors of intracellular T. cruzi growth, primary screen, luminescence, NIH3T3 host cells; T. cruzi beta-gal in NIH3T3, 90 h; inhibition, % (test concentration not listed); 1.4% of 300,000 active; AID 1885, 2009;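 active = mean inhibition across valid replicates above about 55%, limit read from the data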;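 note: signal also drops with host cell toxicity which is not excluded here; 0% = plate median of DMSO wells and 100% = zero luminescence signal; higher percent means less beta-gal luminescence so fewer parasites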
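System: Mouse NIH/3T3 fibroblasts infected with β-gal-expressing T. cruzi Tulahuen C4 | Quantity: NIH/3T3 cells, 5,000 per well | Reagent: 5000 reporter trypomastigotes per well | Dosing: Compound pinned at 50 nL/well, DMSO | Schedule: 3 h host attachment, then at least 90 h co-culture | Detection: GalScreen luminescence, 60 min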
HSF1 activator = HSF-1 activators, primary screen, NIH3T3-HGL cells, MG132 stress, luminescence, single point. NIH3T3-HGL HSF-1 luciferase reporter, 8 h; 100% = twice DMSO control signal. activation, % at 9 µM. 1.7% of 300,000 active. AID 504408, 2011;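 active = mean replicate activation of at least 50% with a set share of replicates each reaching 50%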;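 note: 0% = median of the neutral control wells and 100% = twice that signal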
HSF1 inhib = HSF1 inhibitors in luciferase reporter cells, primary screen, cell-based, NIH3T3, luminescence. NIH3T3-HGL HSE-luciferase, MG132-induced, luminescence 8 h; hits give low values. AID 2098, 2009. 0.77% of 300,000 active. activity change, negative = inhibition, % at 7.5 µM (by protocol);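 active = more than half of replicate wells show activity change below -50%, luminescence cut by over half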;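 note: luciferase reports HSF-1 transcriptional activity via heat shock element; 0% = median of DMSO wells and -100% = zero luminescence signal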
Hsp70 activator = Hsp70 transcriptional activators, primary screen, cell-based, HeLa, Hsp70 promoter luciferase, luminescence, 10 µM; AID 1203, 2008; 0.04% of 200,000 active; activation, % at 10 µM; HeLa Hsp70 promoter luciferase reporter; scaled: vehicle 0, proteasome-inhibitor control 100%;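 active = activation above the mean across all tested compounds plus 3 SD, cutoff set per campaign, cut at about 5.5% in these data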;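 note: 100% = MG132 at 30 µM as the positive control and 0% = DMSO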
* hit, by the source's call; · = no result given.

SMILES	L major viab	T cruzi inh	HSF1 activator	HSF1 inhib	Hsp70 activator
CN(c1ccccc1)S(=O)(=O)c1ccc(NC(=S)NC(=O)C2CC2)cc1	75*	7	-2	-5	0
COc1cccc(NC(=O)COc2nc3ccccc3nc2C)c1	-6	-6	0	-2	0
Cc1cc(C)cc(NC(=O)C2C3C=CC4(O3)C2C(=O)N(CCCN(C)C)C4C(=O)NC2CCCC(C)C2C)c1 (configuration not stated)	·	-3	3	-5	·
CCOc1ccc(/C=N/NC(=O)CN2CCCCC2)cc1OCC	·	-11	16	-1	·
CC(NS(=O)(=O)c1ccc2c(c1)C(C)(C)C(=O)N2C)c1ccccc1 (configuration not stated)	·	-11	-12	-10	·
CNC(=O)CSc1nnc(-c2ccccc2F)n1CCc1ccccc1	·	-6	-7	-3	·
O=C(CSc1ncn[nH]1)N1CCOCC1	-3	-6	-5	-2	0
O=S(=O)(Cc1ccc(Cl)cc1)N1CCN(c2ncccn2)CC1	·	2	-21	-5	·
Cc1[nH]c2ccccc2c(=O)c1C(=O)/C=C/c1ccccc1	·	48	87*	111	·
O=C(NC(=S)N(CCCCO)C1CCCCC1)c1sc2ccccc2c1Cl	92*	22	-6	-10	0
Cc1ccc2cccc(NC(=O)C(F)(F)F)c2n1	-3	-5	215*	143	0
COc1cc(/C=N\Nc2nncn2N)ccc1OC(C)=O	·	-17	56*	28	·
CC(=O)Oc1ccc(N(C(C)=O)S(=O)(=O)c2ccc(C)cc2)c2ccccc12	·	-2	-11	9	·
CC(=O)NC(CC(=O)OCC(=O)Nc1ccc2c(c1)OCO2)c1ccccc1 (configuration not stated)	·	5	-1	-17	·
CCN(CCn1cccn1)C(=O)c1ccc(OC2CCN(C(=O)COC)CC2)cc1	·	-2	14	3	·
CCOC(=O)c1ccc(S(=O)(=O)Nc2ccc3cn[nH]c3c2)cc1	68*	-16	4	-3	0
Cc1cc(Cl)c(OCCCN(C)C)c(Br)c1	79*	52	28	10	0
Cc1cccc(N(C(=O)Cn2nnc3ccccc32)C(C(=O)NCc2ccco2)c2ccncc2)c1 (configuration not stated)	-6	-24	39	22	0
O=C(N/N=C/c1ccc(-c2ccccc2[N+](=O)[O-])o1)[C@H]1C[C@@H]1c1ccccc1	90*	-32	41	25	0
CN1CCN(C(=S)c2ccc(-c3cccc(Cl)c3Cl)o2)CC1	95*	10	68*	49	0
COc1ccccc1C1(O)C(=O)Nc2ccccc21 (configuration not stated)	·	-12	-14	5	·
CCCCn1c(N)c(N(CC(C)C)C(=O)CSCC(=O)Nc2ccc(OC)cc2)c(=O)[nH]c1=O	·	-4	-14	4	·
COc1ccc(C2CC(c3ccccc3)=NN2c2ccc(S(N)(=O)=O)cc2)cc1 (configuration not stated)	30	57*	21	9	0
COCCNc1oc(-c2ccc(Cl)cc2)nc1C#N	-15	3	10	22	0
O=C1C(Cl)=C(NC(=O)c2ccccc2)C(=O)C(Cl)=C1NC(=O)c1ccccc1	·	68*	18	3	·
SMILES	L major viab	T cruzi inh	HSF1 activator	HSF1 inhib	Hsp70 activator
O=C(c1ccc(=O)n(Cc2ccc(Cl)c(Cl)c2)c1)N1CCOCC1	-6	-3	11	-1	0
CCCCNC(=O)[C@H]1C[C@H]1[C@@H](O)[C@H](CO)NC(=O)[C@H](COCc1ccccc1)NC(=O)OC(C)(C)C	·	-12	-11	-7	·
O=C(O)C1CC1C(=O)N1CCN(c2ccc(Cl)c(Cl)c2)CC1 (configuration not stated)	88*	6	-22	-4	0
Cc1ccc(NC(=S)N2CCN(C)CC2)c(C)c1	-6	-17	-2	-1	0
Cc1ccc(C)c(S(=O)(=O)NCCCc2ccccc2)c1	·	8	3	3	·
O=C(COC(=O)/C=C/c1ccc(C(F)(F)F)cc1)NC1CC1	·	-5	-58	-56*	·
CC(NC(=O)CCc1nnc(CCCc2ccccc2)o1)c1ccccc1 (configuration not stated)	76*	39	29	9	0
Cc1ccc(NC(=O)C2CC(=O)N/C(=N/N=C/c3ccco3)S2)cc1 (configuration not stated)	58*	6	-18	-16	0
CCOC(=O)C1CCN(CC(O)COCc2cccs2)CC1 (configuration not stated)	79*	12	7	-4	1
COc1ccc(-c2cc(C(F)(F)F)n3nc(C(=O)NCCN4CCOCC4)cc3n2)cc1	10	-17	-15	-3	0
CCCn1c(=N)c(C(=O)NCc2ccc3c(c2)OCO3)cc2c(=O)n3cccc(C)c3nc21	96*	64*	1	-2	0
Cc1nonc1NC(=O)CSc1nc2ccccc2o1	·	-17	6	-5	·
Cc1cc(/C=C(\C#N)C(=O)Nc2ccccc2)c(C)n1-c1cccnc1	1	-2	58*	23	0
COC(=O)c1c(C)oc(C)c1S(=O)(=O)N1CCCC1	·	-8	-6	-2	·
O=C(CC1C(=O)NCCN1Cc1ccccc1C(F)(F)F)NCCc1ccccn1 (configuration not stated)	-5	-22	-5	-2	0
NC(=O)COC(=O)c1ccccc1SCC(=O)NC1CCCCCC1	-3	4	3	1	0
CCCn1c(SCC(=O)c2cc(OC)ccc2OC)nnc1C(C)C	-3	-13	90*	48	0
O/N=C/c1ccn(-c2ccc(Br)cc2)c1	92*	9	23	17	0
Cc1cc(C(=O)CSc2nnc(-c3ccccc3)n2-c2ccccc2)c(C)n1-c1ncn[nH]1	-7	10	-9	0	0
O=C(C1CCN(Cc2cccs2)CC1)N1CCN(Cc2ccc3c(c2)OCO3)CC1	10	3	-8	-6	0
COc1ccccc1OCCNc1cc(N2CCCCC2)ccc1[N+](=O)[O-]	7	18	29	24	0
CCN(CC)CCCN1C(=O)CSC1c1ccc([N+](=O)[O-])cc1 (configuration not stated)	76*	9	0	-4	0
COc1cc(C(=O)CCN2CCC(c3ccccc3)C2)cc(OC)c1OC (configuration not stated)	81*	-15	9	-1	0
O=c1ccn(CCCBr)c(=O)[nH]1	·	-6	-7	0	·
CCc1ccccc1NC(=S)NC1CC2CCC(C1)N2Cc1ccc(F)cc1 (configuration not stated)	95*	3	17	1	0
Cc1nnc(NC(=O)c2nc(S(=O)(=O)Cc3ccccc3C)ncc2Cl)s1	·	-8	-83	-77*	·
Cc1ncc(CO)c(/C=N/NC(=O)c2cc(Br)ccc2O)c1O	-9	-11	-8	-6	0
COc1cccc(/C=N/NC(=S)Nc2cccc(S(=O)(=O)N(C)C)c2)c1	·	-5	2	5	·
